From ChEMBL document CHEMBL3526081 (Drug Metab Dispos, 2011)

Assays:
[1] = Drug level in Swiss-Hauschka (ICR) mouse liver microsomes treated with 100 uM cinobufagin at 37 degC after 30 mins by UFLC-ESI-MS analysis in presence of NADPH-generating system; type: ADME; conditions: 0.5 h
How it was run: (§1)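 Liver microsomes (0.3 mg protein/ml) incubated with 100 µM substrate at 37°C for 30 min, in 100 mM potassium phosphate pH 7.4 with NADPH-generating system (1 mM NADP+, 10 mM glucose 6-phosphate, 1 unit/ml G6PDH, 4 mM MgCl2). Acetonitrile ≤1% final. Stopped with ice-cold acetonitrile and centrifuged. Metabolites identified by UFLC-ESI-MS and quantified by UFLC-DAD at 294 nm against authentic standard curves.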

[2] = Drug level in Colony-bred Chinese Bama minipig liver microsomes treated with 100 uM cinobufagin at 37 degC after 30 mins by UFLC-ESI-MS analysis in presence of NADPH-generating system; type: ADME, Sus scrofa; conditions: pig, 0.5 h; how it was run: as §1
Liver microsome = experiment: Drug level in human liver microsomes treated with 100 uM cinobufagin at 37 degC after 30 mins by UFLC-ESI-MS analysis in presence of NADPH-generating system; type: ADME; conditions: 0.5 h; how it was run: as §1
[3] = Cytotoxicity against human Bel7402 cells assessed as againsthibition of cell growth after 72 hrs; type: cell-based; conditions: Bel-7402, 72 h
How it was run: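 Bel-7402 hepatoma cells grown in RPMI 1640 with 10% FBS and 1% penicillin/streptomycin, trypsinised, seeded and exposed to serial dilutions for 72 h at 37°C.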

Cytochrome P450 2C19 = Cytochrome P450 2C19 (Homo sapiens, UniProt P33261); experiment: Drug level in human recombinant CYP2C19 expressed in insect cells coexpressing NADPH-P450 reductase measured per pmol of enzyme treated with 100 uM cinobufagin at 37 degC after 30 mins by UFLC-DAD-ESI-MS analysis; type: ADME; conditions: 0.5 h
Chain of Cytochrome P450 2C19 (P33261 whole entry): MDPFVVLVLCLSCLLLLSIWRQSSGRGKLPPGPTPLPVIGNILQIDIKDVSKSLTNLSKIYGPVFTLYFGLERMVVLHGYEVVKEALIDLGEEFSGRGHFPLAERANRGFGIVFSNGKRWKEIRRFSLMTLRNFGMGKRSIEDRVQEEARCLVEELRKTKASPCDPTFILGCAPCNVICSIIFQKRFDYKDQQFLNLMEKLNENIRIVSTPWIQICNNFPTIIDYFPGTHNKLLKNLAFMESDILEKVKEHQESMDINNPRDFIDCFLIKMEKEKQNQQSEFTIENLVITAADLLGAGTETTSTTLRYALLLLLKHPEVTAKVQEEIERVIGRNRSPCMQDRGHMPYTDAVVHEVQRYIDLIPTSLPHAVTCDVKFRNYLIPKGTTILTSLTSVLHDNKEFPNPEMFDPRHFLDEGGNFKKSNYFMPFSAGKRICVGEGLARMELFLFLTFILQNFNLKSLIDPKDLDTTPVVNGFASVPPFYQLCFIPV

Cytochrome P450 1A2 = molecular target: T1, Cytochrome P450 1A2 (Homo sapiens, UniProt P05177); experiment: Drug level in human recombinant CYP1A2 expressed in insect cells coexpressing NADPH-P450 reductase measured per pmol of enzyme treated with 50 uM cinobufagin at 37 degC after 30 mins by UFLC-DAD-ESI-MS analysis; conditions: 0.5 h
T1 sequence (P05177 whole entry): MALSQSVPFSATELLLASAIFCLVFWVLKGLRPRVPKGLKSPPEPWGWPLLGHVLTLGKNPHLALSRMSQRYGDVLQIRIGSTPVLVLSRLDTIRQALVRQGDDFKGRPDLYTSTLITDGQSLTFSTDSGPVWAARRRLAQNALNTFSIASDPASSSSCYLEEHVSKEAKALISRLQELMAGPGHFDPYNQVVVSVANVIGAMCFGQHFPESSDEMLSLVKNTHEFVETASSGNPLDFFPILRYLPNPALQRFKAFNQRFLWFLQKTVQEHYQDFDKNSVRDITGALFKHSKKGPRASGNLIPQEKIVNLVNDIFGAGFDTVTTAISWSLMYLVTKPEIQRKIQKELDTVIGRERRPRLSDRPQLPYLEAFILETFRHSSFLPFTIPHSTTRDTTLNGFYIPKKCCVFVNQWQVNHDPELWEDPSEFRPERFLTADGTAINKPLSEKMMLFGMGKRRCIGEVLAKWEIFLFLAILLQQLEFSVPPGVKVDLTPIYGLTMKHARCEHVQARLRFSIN

Cytochrome P450 2B6 = molecular target: T2, Cytochrome P450 2B6 (Homo sapiens, UniProt P20813); experiment: Drug level in human recombinant CYP2B6 expressed in insect cells coexpressing NADPH-P450 reductase measured per pmol of enzyme treated with 50 uM cinobufagin at 37 degC after 30 mins by UFLC-DAD-ESI-MS analysis; conditions: 0.5 h
T2 sequence (P20813 whole entry): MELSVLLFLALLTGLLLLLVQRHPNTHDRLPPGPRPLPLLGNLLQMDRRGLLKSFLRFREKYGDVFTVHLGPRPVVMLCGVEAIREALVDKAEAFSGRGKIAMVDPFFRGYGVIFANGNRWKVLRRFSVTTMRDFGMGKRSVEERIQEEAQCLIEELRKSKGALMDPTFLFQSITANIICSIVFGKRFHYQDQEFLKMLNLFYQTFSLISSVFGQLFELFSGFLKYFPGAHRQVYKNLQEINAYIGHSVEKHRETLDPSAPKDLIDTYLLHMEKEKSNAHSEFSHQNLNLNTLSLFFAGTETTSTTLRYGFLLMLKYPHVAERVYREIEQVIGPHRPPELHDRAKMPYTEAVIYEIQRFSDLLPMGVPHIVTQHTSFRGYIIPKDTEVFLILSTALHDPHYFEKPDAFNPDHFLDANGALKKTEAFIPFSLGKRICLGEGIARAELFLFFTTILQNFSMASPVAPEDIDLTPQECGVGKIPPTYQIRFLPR

Cytochrome P450 2C8 = molecular target: T3, Cytochrome P450 2C8 (Homo sapiens, UniProt P10632); experiment: Drug level in human recombinant CYP2C8 expressed in insect cells coexpressing NADPH-P450 reductase measured per pmol of enzyme treated with 50 uM cinobufagin at 37 degC after 30 mins by UFLC-DAD-ESI-MS analysis; conditions: 0.5 h
T3 sequence (P10632 whole entry): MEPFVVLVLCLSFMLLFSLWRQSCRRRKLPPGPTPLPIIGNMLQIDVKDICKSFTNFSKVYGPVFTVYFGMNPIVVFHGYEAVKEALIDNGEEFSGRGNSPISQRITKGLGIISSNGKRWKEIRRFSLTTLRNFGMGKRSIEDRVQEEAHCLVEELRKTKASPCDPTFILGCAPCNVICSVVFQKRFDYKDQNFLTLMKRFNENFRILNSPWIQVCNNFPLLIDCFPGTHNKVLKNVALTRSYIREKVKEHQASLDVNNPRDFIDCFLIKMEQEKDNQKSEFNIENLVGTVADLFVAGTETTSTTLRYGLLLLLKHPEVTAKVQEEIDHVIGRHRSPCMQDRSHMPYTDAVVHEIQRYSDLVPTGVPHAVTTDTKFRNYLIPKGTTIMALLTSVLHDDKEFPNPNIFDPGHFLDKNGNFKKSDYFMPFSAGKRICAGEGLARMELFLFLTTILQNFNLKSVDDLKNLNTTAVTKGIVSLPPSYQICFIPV

Cytochrome P450 2C9 = Cytochrome P450 2C9 (Homo sapiens, UniProt P11712); experiment: Drug level in human recombinant CYP2C9 expressed in insect cells coexpressing NADPH-P450 reductase measured per pmol of enzyme treated with 50 uM cinobufagin at 37 degC after 30 mins by UFLC-DAD-ESI-MS analysis; conditions: 0.5 h
Chain of Cytochrome P450 2C9 (P11712 whole entry): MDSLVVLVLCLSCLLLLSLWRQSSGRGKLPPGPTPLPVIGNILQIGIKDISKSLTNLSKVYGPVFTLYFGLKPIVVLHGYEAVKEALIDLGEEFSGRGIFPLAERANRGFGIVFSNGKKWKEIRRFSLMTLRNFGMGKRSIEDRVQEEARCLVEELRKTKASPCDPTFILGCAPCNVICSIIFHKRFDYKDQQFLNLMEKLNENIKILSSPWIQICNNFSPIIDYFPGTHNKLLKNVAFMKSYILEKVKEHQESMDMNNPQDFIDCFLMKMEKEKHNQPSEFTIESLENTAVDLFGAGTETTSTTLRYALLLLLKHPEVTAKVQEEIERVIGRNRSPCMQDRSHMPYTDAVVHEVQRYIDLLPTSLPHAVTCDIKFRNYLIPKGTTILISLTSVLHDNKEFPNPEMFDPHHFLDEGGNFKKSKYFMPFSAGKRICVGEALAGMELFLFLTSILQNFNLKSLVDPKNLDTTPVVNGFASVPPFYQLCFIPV

Cytochrome P450 2E1 = Cytochrome P450 2E1 (Homo sapiens, UniProt P05181); experiment: Drug level in human recombinant CYP2E1 expressed in insect cells coexpressing NADPH-P450 reductase measured per pmol of enzyme treated with 50 uM cinobufagin at 37 degC after 30 mins by UFLC-DAD-ESI-MS analysis; conditions: 0.5 h
Chain of Cytochrome P450 2E1 (P05181 whole entry): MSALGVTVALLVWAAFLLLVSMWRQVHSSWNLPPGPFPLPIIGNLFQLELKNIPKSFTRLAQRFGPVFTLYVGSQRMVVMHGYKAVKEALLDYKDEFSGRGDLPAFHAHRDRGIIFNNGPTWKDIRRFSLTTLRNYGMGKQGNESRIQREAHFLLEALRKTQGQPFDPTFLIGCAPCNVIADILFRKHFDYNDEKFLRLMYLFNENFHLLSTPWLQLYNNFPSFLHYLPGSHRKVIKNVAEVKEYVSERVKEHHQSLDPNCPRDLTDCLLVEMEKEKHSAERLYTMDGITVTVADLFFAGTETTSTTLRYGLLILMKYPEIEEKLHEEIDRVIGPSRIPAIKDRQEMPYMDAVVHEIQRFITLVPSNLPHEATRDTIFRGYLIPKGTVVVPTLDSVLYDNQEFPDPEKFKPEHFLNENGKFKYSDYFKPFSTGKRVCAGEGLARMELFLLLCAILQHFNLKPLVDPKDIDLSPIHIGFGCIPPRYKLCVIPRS

| SMILES | Drug metabolism [1] | Drug metabolism [2] | Drug metabolism (Liver microsome) | IC50 [3] | Drug metabolism (Cytochrome P450 2C19) | Drug metabolism (Cytochrome P450 1A2) | Drug metabolism (Cytochrome P450 2B6) | Drug metabolism (Cytochrome P450 2C8) | Drug metabolism (Cytochrome P450 2C9) | Drug metabolism (Cytochrome P450 2E1) |
| --- | --- | --- | --- | --- | --- | --- | --- | --- | --- | --- |
| CC(=O)O[C@H]1[C@H]2O[C@]23[C@@H]2CC[C@@H]4C[C@@H](O)C[C@H](O)[C@]4(C)[C@H]2CC[C@]3(C)[C@H]1c1ccc(=O)oc1 | metabolite_detected | metabolite_detected | metabolite_detected | 370 nM | < 0.01 pmol/min | < 0.01 pmol/min | < 0.01 pmol/min | < 0.01 pmol/min | < 0.01 pmol/min | < 0.01 pmol/min |
| CC(=O)O[C@H]1[C@H]2O[C@]23[C@@H]2CC[C@@H]4C[C@@H](O)CC[C@]4(C)[C@H]2CC[C@]3(C)[C@H]1c1ccc(=O)oc1 [CINOBUFAGIN] | – | – | – | 49 nM | – | – | – | – | – | – |
| CC(=O)O[C@H]1[C@H]2O[C@]23[C@@H]2CC[C@]4(O)C[C@@H](O)CC[C@]4(C)[C@H]2CC[C@]3(C)[C@H]1c1ccc(=O)oc1 [CINOBUFOTALIN] | metabolite_detected | metabolite_detected | metabolite_detected | 8620 nM | < 0.01 pmol/min | < 0.01 pmol/min | < 0.01 pmol/min | < 0.01 pmol/min | < 0.01 pmol/min | < 0.01 pmol/min |
